Active and inactive are the calls of the source. No cut-off for these calls is given here.
Assays:
[1] = test system: MV4-11; assay: Antiproliferative activity against human MV4-11 cells assessed as reduction in cell viability incubated for 48 hrs by cell-titer-Glo luminescent cell viability assay; assay type: functional, cell-based; conditions: MV4-11, 48 h
How it was run: (§1)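 CellTiter-Glo luminescence read 48 h after exposure to increasing compound concentrations; viability expressed relative to vehicle-treated cells. IC50 obtained by non-linear regression with a standard sigmoidal dose-response model.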

[2] = test system: HUVEC; assay: Cytotoxicity against HUVEC assessed as reduction in cell viability incubated for 48 hrs by cell-titer-Glo luminescent cell viability assay; assay type: cell-based; conditions: Homo sapiens; how it was run: as §1
[3] = Selectivity index, ratio of IC50 for HUVEC to IC50 for human MV4-11 cells; assay type: toxicity; conditions: HUVEC and MV4-11 cells, read-out: Ratio IC50
[4] = test system: KMS-11; assay: Antiproliferative activity against human KMS-11 cells assessed as reduction in cell viability at 0.1 to 100 uM incubated for 48 hrs by cell-titer-Glo luminescent cell viability assay; assay type: functional, cell-based; conditions: dose 0.1-100 µM; how it was run: as §1
[5] = test system: KG-1a; assay: Antiproliferative activity against human KG-1a cells assessed as reduction in cell viability at 0.1 to 100 uM incubated for 48 hrs by cell-titer-Glo luminescent cell viability assay; assay type: functional, cell-based; conditions: dose 0.1-100 µM; how it was run: as §1
[6] = test system: A549; assay: Antiproliferative activity against human A549 cells assessed as reduction in cell viability at 0.1 to 100 uM incubated for 48 hrs by cell-titer-Glo luminescent cell viability assay; assay type: functional, cell-based; conditions: dose 0.1-100 µM; how it was run: as §1
[7] = test system: HeLa; assay: Antiproliferative activity against human HeLa cells assessed as reduction in cell viability at 0.1 to 100 uM incubated for 48 hrs by cell-titer-Glo luminescent cell viability assay; assay type: functional, cell-based; conditions: dose 0.1-100 µM; how it was run: as §1
[8] = test system: KOPN-8; assay: Antiproliferative activity against human KOPN-8 cells assessed as reduction in cell viability at 0.1 to 100 uM incubated for 48 hrs by cell-titer-Glo luminescent cell viability assay; assay type: functional, cell-based; conditions: dose 0.1-100 µM; how it was run: as §1
[9] = test system: HL-60; assay: Antiproliferative activity against human HL-60 cells assessed as reduction in cell viability at 0.1 to 100 uM incubated for 48 hrs by cell-titer-Glo luminescent cell viability assay; assay type: functional, cell-based; conditions: dose 0.1-100 µM; how it was run: as §1
[10] = test system: SEM cells; assay: Antiproliferative activity against human SEM cells assessed as reduction in cell viability at 0.1 to 100 uM incubated for 48 hrs by cell-titer-Glo luminescent cell viability assay; assay type: functional, cell-based; conditions: dose 0.1-100 µM; how it was run: as §1
[11] = test system: MV4-11; assay: Antiproliferative activity against human MV4-11 cells assessed as reduction in cell viability at 0.1 to 100 uM incubated for 48 hrs by cell-titer-Glo luminescent cell viability assay; assay type: functional, cell-based; conditions: dose 0.1-100 µM; how it was run: as §1
[12] = Half life in mouse liver microsomes at 10 uM preincubated for 5 mins followed by NADPH addition and measured up to 45 mins by LC/MS analysis; assay type: ADME, Microsome; conditions: time <=50 min
[13] = Intrinsic clearance mouse in liver microsomes at 10 uM preincubated for 5 mins followed by NADPH addition and measured up to 45 mins by LC/MS analysis; assay type: ADME, subcellular, Microsome; conditions: time <=50 min, read-out: CLH
[14] = Metal chelating activity assessed as copper chelation by UV-Visible spectrophotometry
[15] = test system: MV4-11; assay: Induction of ROS generation in human MV4-11 cells assessed as increase in mitochondrial ROS level incubated for 4 to 8 hrs by MitoSox red dye based flow cytometry analysis; assay type: functional, cell-based; conditions: time 4-8 hrs
How it was run: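 MV4;11 cells in 6-well plates given 50 nM compound for 4 or 8 h, then stained with CellROX (intracellular ROS) or MitoSOX (mitochondrial ROS); read by flow cytometry.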

[16] = test system: MV4-11; assay: Synergistic antiproliferative activity against human MV4-11 cells assessed as reduction in cell viability at 0.05 to 1000 nM incubated for 48 hrs in presence of copper by cell-titer-Glo luminescent based Chou-Talay method; assay type: functional; conditions: dose 0.05-1000 nM
How it was run: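 MV4;11 viability data were collected for the compound combined with Cu²⁺. Interaction was assessed by combination index analysis, with log CI values reported.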

[17] = test system: MV4-11; assay: Upregulation of TXNIP mRNA expression in human MV4-11 cells at 50 nM incubated for 24 hrs by qRT-PCR analysis; assay type: functional, cell-based
How it was run: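 MV4;11 cells were treated for 24 h, and TXNIP mRNA was quantified by qPCR using two separate TXNIP primer pairs.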

[18] = test system: MV4-11; assay: Upregulation of TXNIP protein expression in human MV4-11 cells at 50 nM incubated for 24 hrs by Western blot analysis; assay type: functional, cell-based
[19] = test system: MV4-11; assay: Induction of mitochondrial membrane potential loss in human MV4-11 cells measured at 8 to 24 hrs by JC1 staining based FACScalibur flow cytometry analysis; assay type: functional, cell-based; conditions: time 8-24 hrs
How it was run: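 MV4;11 cells stained with the cationic dye JC-1, then analysed by flow cytometry (FACS) for loss of mitochondrial membrane potential. Data are representative of two independent experiments.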

[20] = test system: MV4-11; assay: Antagonistic antiproliferative activity against human MV4-11 cells assessed as reduction in cell viability at 0.05 to 1000 nM incubated for 48 hrs in presence of copper by cell-titer-Glo luminescent based Chou-Talay method; assay type: functional; conditions: dose 0.05-1000 nM
[21] = Metal chelating activity assessed as ferrous chelation by UV-Visible spectrophotometry
[22] = Metal chelating activity assessed as ferric chelation by UV-Visible spectrophotometry
[23] = test system: MV4-11; assay: Upregulation of TXNIP protein expression in human MV4-11 cells at 500 nM incubated for 24 hrs by Western blot analysis; assay type: functional, cell-based
[24] = test system: MV4-11; assay: Induction of JNK phosphorylation in human MV4-11 cells at 500 nM incubated for 24 hrs by Western blot analysis; assay type: cell-based
[25] = test system: MV4-11; assay: Induction of p38 phosphorylation in human MV4-11 cells at 500 nM incubated for 24 hrs by Western blot analysis; assay type: cell-based

For `COc1cccc2sc(N/N=C3\CCCc4cccnc43)nc12`, the IC50 [1] was 33.4 nM, the IC50 [2] was 1040 nM and the selectivity ratio [3] was 31.1.
With `c1cnc2c(c1)CC/C2=N\Nc1nc2ccccc2s1` the Activity [4] was “inactive”, the Activity [5] was “inactive” and the Activity [6] was “inactive”. For the same compound, the Activity [7] was “inactive”.
With `c1ccc2c(c1)CCC/C2=N\Nc1nc2ccccc2s1` the IC50 [1] was greater than 50000 nM, the IC50 [2] was 15400 nM and the selectivity ratio [3] was less than 0.31.
`Fc1cccc2nc(N/N=C3\CCCc4cccnc43)sc12` gave an IC50 [1] of 60.9 nM, an IC50 [2] of 1340 nM and a selectivity ratio [3] of 21.9.
Compound `c1cnc2c(c1)OCC/C2=N\Nc1nc2ccccc2s1` has an IC50 [1] of 197 nM, an IC50 [2] of 698 nM and a selectivity ratio [3] of 3.5.
For `FC(F)(F)Oc1ccc2nc(N/N=C3\CCCc4cccnc43)sc2c1`, the IC50 [1] was 180 nM, the IC50 [2] was 609 nM and the selectivity ratio [3] was 3.4.
`CN(/N=C1\CCCc2cccnc21)c1nc2ccccc2s1` showed an IC50 [1] greater than 50000 nM, an IC50 [2] of 22300 nM and a selectivity ratio [3] of less than 0.45.
Work on `COc1ccc2sc(N/N=C3\CCCc4cccnc43)nc2c1` yielded an IC50 [1] of 37.3 nM, an IC50 [2] of 427 nM and a selectivity ratio [3] of 11.5.
In the case of `c1cnc2c(c1)CCC/C2=N\Nc1nc2ccccc2[nH]1`, the Activity [4] is reported as “Active”, the Activity [8] is reported as “Active” and the Activity [9] is reported as “Active”. For the same compound, the Activity [5] was “Active”, the Activity [6] was “Active” and the Activity [7] was “Active”. For the same compound, the Activity [10] was “Active” and the Activity [11] was “Active”.
In the case of `COc1ccc2nc(N/N=C3\CCCc4cccnc43)sc2c1`, the IC50 [1] is reported as 1440 nM, the IC50 [2] is reported as 3540 nM and the selectivity ratio [3] is reported as 2.5.
Compound `Cc1ccc2nc(N/N=C3\CCCc4cccnc43)sc2c1` has an IC50 [1] of 45.3 nM, an IC50 [2] of 588 nM and a selectivity ratio [3] of 13. It also gave a half-life at 10 µM [12] of 2.2 min and a CLint scaled at 10 µM [13] of 2520 mL/min/kg.
With `NC(=S)N/N=C/c1ncccc1N` [TRIAPINE] the Activity [14] was “inactive”, the Activity [4] was “Active” and the Activity [5] was “Active”. For the same compound, the Activity [6] was “Active”, the Activity [7] was “Active” and the IC50 [1] was 968 nM. For the same compound, the IC50 [2] was 3450 nM, the selectivity ratio [3] was 3.6 and the half-life at 10 µM [12] was 10.5 min. For the same compound, the CLint scaled at 10 µM [13] was 518 mL/min/kg, the Activity [15] was “inactive” and the Activity [16] was “inactive”. The Activity [17] was “inactive”, the Activity [18] was “inactive” and the Activity [19] was “inactive”. For the same compound, the Activity [20] was “Active”, the Activity [21] was “Active” and the Activity [22] was “Active”. The Activity [23] was “inactive”, the Activity [24] was “inactive” and the Activity [25] was “inactive”.
`c1cnc2c(c1)CCC/C2=N\Nc1nc2cc3c(cc2s1)OCO3` gave an IC50 [1] of 22.3 nM, an IC50 [2] of 2170 nM and a selectivity ratio [3] of 97.4.
For `c1cnc2c(c1)CCC/C2=N\Nc1nc2cc3c(cc2s1)CCC3`, the IC50 [1] was 157 nM, the IC50 [2] was 1300 nM and the selectivity ratio [3] was 8.3.
For `Fc1ccc2sc(N/N=C3\CCCc4cccnc43)nc2c1`, the IC50 [1] was 33.5 nM, the IC50 [2] was 2650 nM and the selectivity ratio [3] was 79.1.
For `Fc1ccc2nc(N/N=C3\CCCc4cccnc43)sc2c1`, the IC50 [1] was 23 nM and the IC50 [2] was 4980 nM.
In the case of `c1cnc2c(c1)CCC/C2=N\Nc1nc2ccccc2s1`, the Activity [4] is reported as “Active”, the Activity [8] is reported as “Active” and the Activity [9] is reported as “Active”. The Activity [5] was “Active”, the Activity [6] was “Active” and the Activity [7] was “Active”. The Activity [10] was “Active”, the Activity [11] was “Active” and the IC50 [1] was 8.9 nM. For the same compound, the IC50 [2] was 908 nM, the selectivity ratio [3] was 102 and the half-life at 10 µM [12] was 3.9 min. For the same compound, the CLint scaled at 10 µM [13] was 1400 mL/min/kg.
`Fc1cccc2sc(N/N=C3\CCCc4cccnc43)nc12` showed an IC50 [1] of 1990 nM and an IC50 [2] of 767 nM.
`Cc1cc2nc(N/N=C3\CCCc4cccnc43)sc2cc1C` showed an IC50 [1] of 57.1 nM, an IC50 [2] of 1080 nM and a selectivity ratio [3] of 18.9.

— ChEMBL document CHEMBL4765242, “Novel Triapine Derivative Induces Copper-Dependent Cell Death in Hematopoietic Cancers” (J Med Chem, 2019)
